Experimental findings from ChEMBL document CHEMBL5653631, “A Potent and Selective ULK1 Inhibitor Suppresses Autophagy and Sensitizes Cancer Cells to Nutrient Stress” (iScience, 2018) are described below.

In test [1] the target is T1, Activin receptor type-1B (Homo sapiens) (UniProt P36896).
T1 sequence (whole entry): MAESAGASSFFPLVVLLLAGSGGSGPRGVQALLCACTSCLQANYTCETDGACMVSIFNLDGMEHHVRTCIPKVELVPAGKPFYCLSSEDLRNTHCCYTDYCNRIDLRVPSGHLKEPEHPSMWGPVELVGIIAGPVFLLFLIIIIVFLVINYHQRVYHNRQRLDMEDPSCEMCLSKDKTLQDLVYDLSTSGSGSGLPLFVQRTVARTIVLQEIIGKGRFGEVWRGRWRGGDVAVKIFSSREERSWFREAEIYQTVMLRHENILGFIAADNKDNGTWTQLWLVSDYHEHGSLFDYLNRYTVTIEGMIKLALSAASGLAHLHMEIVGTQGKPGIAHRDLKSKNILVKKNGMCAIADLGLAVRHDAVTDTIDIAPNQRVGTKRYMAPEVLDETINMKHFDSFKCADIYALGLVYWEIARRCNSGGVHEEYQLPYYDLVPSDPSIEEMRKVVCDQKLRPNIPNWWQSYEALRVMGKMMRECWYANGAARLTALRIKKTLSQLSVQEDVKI
Briefly: Inhibition of human recombinant ALK4 at 40 nM in presence of ATP by radiometric assay relative to control. Summed up:
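Panel of 327 recombinant human kinases, each assayed in vitro by radiometric activity assay in duplicate at a single inhibitor concentration per compound, chosen with reference to its ULK1 inhibition. Activity remaining was expressed as percent of vehicle control, and percent inhibition was calculated as 100 minus percent activity remaining.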

The target of test [2] is Macrophage-stimulating protein receptor (Homo sapiens) (UniProt Q04912). Briefly: Inhibition of human recombinant RON at 40 nM in presence of ATP by radiometric assay relative to control.
Test [3] concerns the target T2, Testis-specific serine/threonine-protein kinase 3 (Homo sapiens) (UniProt Q96PN8).
T2 sequence (whole entry): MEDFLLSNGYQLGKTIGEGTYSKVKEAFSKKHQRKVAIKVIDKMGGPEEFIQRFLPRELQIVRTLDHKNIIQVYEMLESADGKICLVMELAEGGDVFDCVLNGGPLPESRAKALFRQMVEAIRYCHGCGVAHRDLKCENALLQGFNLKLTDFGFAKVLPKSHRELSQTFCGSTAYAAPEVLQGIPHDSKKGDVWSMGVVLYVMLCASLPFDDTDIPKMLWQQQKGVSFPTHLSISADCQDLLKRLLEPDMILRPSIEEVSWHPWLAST
Briefly: Inhibition of human recombinant TSSK3 at 40 nM in presence of ATP by radiometric assay relative to control.

In test [4] the target is T1, Activin receptor type-1B (Homo sapiens). Kind of test: Inhibition of human recombinant ALK4 at 40 nM related to control ULK1. Summed up: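 Radiometric activity assays in a panel of 327 human recombinant kinases, each run in duplicate at one inhibitor concentration. Activity remaining is expressed as percent of vehicle control, and percent inhibition is calculated as 100% minus percent activity remaining.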

Test [5] deals with SRSF protein kinase 2 (Homo sapiens) (UniProt P78362). Briefly: Inhibition of human recombinant SRPK2 at 40 nM related to control ULK1.
SRSF protein kinase 2 (Homo sapiens), sequence (P78362 whole entry, looked up): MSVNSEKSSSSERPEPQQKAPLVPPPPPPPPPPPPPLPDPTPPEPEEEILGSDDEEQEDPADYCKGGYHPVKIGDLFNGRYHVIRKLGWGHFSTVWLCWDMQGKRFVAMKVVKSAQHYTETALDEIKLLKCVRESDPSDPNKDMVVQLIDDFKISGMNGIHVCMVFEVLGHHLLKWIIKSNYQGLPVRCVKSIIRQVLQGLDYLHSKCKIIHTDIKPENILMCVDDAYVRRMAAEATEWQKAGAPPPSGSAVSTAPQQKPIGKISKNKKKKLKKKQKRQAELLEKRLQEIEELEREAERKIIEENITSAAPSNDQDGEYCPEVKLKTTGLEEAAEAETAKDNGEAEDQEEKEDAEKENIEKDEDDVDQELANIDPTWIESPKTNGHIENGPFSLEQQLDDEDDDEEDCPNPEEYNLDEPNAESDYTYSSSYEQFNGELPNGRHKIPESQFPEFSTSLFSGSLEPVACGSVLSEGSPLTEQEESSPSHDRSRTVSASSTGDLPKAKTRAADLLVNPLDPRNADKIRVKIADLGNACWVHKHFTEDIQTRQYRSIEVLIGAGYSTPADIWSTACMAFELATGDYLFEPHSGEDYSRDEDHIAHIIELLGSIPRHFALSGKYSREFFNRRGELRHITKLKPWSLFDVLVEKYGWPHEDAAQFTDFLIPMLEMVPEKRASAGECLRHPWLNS
Test [6] addresses Calcium/calmodulin-dependent protein kinase type 1B (Homo sapiens) (UniProt Q6P2M8). Kind of test: Inhibition of human recombinant CaMK1b at 500 nM in presence of ATP by radiometric assay relative to control.
Test [7] has as its target Calcium/calmodulin-dependent protein kinase type II subunit gamma (Homo sapiens) (UniProt Q13555). Briefly: Inhibition of human recombinant CaMK2g at 500 nM in presence of ATP by radiometric assay relative to control.
In test [8] the target is Cyclin-dependent kinase 9 (Homo sapiens) (UniProt P50750). Kind of test: Inhibition of human recombinant CDK9 at 500 nM related to control ULK1.
Cyclin-dependent kinase 9 (Homo sapiens), sequence (P50750 whole entry): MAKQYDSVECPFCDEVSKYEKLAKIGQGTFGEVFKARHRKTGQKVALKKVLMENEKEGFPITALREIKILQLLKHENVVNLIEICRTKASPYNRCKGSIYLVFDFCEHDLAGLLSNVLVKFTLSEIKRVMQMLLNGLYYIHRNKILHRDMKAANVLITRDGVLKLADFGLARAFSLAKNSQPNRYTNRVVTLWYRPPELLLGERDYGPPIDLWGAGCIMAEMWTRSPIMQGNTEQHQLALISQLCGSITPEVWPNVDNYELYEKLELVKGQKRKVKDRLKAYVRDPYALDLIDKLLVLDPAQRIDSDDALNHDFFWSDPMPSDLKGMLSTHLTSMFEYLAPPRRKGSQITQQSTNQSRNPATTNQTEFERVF
The target in test [9] is G protein-coupled receptor kinase 5 (Homo sapiens) (UniProt P34947). Briefly: Inhibition of human recombinant GPRK5 at 500 nM related to control ULK1.
G protein-coupled receptor kinase 5 (Homo sapiens), sequence (P34947 whole entry, looked up): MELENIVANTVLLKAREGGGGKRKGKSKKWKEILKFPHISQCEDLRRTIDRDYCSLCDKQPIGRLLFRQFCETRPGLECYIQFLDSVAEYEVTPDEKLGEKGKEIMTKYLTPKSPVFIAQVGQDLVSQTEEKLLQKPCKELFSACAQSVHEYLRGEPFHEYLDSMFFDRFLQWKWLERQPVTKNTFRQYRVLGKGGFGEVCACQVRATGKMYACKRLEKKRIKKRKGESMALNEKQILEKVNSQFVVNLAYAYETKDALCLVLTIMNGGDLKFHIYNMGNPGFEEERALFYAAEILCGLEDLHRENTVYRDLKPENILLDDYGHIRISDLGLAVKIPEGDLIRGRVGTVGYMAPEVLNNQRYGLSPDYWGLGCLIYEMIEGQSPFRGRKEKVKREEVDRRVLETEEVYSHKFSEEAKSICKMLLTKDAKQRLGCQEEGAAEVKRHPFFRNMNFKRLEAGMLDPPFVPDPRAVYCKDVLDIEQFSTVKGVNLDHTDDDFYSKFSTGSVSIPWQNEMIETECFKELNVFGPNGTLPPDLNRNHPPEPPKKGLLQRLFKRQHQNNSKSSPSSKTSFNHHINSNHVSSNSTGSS
In test [10] the target is Homeodomain-interacting protein kinase 3 (Homo sapiens) (UniProt Q9H422). Briefly: Inhibition of human recombinant HIPK3 at 500 nM related to control ULK1.
The target of test [11] is Calcium/calmodulin-dependent protein kinase type 1 (Homo sapiens) (UniProt Q14012). Kind of test: Inhibition of human recombinant CaMK1a at 15 nM in presence of ATP by radiometric assay relative to control.
Calcium/calmodulin-dependent protein kinase type 1 (Homo sapiens), sequence (Q14012 whole entry, looked up): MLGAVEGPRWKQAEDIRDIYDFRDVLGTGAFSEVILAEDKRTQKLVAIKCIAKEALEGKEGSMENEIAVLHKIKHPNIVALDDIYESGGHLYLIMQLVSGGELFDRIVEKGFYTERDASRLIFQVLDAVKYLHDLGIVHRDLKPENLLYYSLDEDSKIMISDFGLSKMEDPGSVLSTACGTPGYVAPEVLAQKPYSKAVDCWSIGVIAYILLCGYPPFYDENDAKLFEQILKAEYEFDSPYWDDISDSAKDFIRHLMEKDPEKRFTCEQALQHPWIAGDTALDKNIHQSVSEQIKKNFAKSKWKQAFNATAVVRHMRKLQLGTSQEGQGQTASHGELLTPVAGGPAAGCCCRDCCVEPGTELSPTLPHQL
In test [12] the target is T3, Ephrin type-A receptor 8 (Homo sapiens) (UniProt P29322).
T3 sequence (whole entry): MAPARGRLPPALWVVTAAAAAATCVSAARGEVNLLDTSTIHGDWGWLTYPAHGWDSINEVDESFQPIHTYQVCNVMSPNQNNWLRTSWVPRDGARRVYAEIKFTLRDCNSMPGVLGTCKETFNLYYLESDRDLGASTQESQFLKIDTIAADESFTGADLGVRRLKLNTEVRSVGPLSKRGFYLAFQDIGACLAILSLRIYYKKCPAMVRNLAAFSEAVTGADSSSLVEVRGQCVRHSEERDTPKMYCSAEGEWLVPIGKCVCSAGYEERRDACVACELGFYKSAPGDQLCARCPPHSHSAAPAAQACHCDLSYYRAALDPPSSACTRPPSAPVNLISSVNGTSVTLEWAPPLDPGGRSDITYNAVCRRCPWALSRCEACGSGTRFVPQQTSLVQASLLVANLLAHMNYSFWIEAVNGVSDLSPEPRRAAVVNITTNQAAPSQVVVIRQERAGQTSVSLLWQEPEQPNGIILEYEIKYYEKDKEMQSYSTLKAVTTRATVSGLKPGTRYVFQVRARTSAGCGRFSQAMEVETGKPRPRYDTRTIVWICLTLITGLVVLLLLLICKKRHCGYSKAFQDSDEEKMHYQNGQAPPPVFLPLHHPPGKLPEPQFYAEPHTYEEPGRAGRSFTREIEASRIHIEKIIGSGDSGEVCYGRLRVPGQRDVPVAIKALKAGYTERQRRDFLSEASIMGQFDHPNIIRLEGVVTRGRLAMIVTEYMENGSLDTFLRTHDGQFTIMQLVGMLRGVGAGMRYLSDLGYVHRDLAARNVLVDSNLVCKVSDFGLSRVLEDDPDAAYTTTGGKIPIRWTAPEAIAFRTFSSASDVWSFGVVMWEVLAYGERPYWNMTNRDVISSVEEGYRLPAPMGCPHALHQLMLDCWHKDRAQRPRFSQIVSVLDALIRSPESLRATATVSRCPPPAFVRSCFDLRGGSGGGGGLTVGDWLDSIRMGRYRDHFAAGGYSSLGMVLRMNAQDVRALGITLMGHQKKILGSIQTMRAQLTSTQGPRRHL
Briefly: Inhibition of human recombinant EphA8 at 15 nM related to control ULK1.

In test [13] the target is Serine/threonine-protein kinase PLK1 (Homo sapiens) (UniProt P53350). Briefly: Inhibition of human recombinant PLK1 at 15 nM related to control ULK1.
Serine/threonine-protein kinase PLK1 (Homo sapiens), sequence (P53350 whole entry): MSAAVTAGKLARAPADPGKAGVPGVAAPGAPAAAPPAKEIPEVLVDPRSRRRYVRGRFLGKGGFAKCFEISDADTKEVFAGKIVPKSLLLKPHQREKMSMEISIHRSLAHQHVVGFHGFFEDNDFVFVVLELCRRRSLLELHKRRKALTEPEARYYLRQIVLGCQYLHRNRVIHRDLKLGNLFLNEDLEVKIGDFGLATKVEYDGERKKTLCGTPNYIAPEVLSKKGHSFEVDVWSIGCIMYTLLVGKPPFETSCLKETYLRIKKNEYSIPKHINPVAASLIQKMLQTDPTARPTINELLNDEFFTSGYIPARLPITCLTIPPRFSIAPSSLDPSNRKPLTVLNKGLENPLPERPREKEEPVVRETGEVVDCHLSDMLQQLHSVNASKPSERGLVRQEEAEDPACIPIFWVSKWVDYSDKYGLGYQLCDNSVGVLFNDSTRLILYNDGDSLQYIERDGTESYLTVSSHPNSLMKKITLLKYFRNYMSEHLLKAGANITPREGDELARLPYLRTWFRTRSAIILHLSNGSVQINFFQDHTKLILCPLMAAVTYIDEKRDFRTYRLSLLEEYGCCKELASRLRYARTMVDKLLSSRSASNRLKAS
The target of test [14] is Serine/threonine-protein kinase 4 (MST1/STK4) (Homo sapiens) (UniProt Q13043). Briefly: Inhibition of human recombinant MST1 at 15 nM in presence of ATP by radiometric assay relative to control.
Serine/threonine-protein kinase 4 (MST1/STK4) (Homo sapiens), sequence (Q13043 whole entry, looked up): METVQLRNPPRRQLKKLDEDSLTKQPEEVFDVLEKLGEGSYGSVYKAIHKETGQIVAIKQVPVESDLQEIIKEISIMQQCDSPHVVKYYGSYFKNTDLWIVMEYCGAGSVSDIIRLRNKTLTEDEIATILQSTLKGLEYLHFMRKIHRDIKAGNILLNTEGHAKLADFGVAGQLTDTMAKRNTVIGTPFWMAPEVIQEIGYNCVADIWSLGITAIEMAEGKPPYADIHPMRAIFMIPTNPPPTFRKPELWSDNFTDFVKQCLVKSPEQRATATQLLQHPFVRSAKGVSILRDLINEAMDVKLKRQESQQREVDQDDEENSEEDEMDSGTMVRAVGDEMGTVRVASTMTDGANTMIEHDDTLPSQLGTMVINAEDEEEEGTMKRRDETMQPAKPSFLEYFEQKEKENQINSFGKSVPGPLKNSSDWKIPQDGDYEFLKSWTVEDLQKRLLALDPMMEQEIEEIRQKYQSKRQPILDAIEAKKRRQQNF

Calcium/calmodulin-dependent protein kinase type 1B (Homo sapiens), sequence (Q6P2M8 whole entry): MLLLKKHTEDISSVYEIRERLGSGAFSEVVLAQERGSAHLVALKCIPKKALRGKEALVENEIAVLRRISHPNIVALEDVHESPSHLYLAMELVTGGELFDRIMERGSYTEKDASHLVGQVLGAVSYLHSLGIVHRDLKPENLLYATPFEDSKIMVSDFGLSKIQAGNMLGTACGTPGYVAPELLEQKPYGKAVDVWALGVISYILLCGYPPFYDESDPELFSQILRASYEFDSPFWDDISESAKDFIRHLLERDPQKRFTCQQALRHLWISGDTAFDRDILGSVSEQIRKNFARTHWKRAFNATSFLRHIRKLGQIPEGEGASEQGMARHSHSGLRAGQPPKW
Calcium/calmodulin-dependent protein kinase type II subunit gamma (Homo sapiens), sequence (Q13555 whole entry): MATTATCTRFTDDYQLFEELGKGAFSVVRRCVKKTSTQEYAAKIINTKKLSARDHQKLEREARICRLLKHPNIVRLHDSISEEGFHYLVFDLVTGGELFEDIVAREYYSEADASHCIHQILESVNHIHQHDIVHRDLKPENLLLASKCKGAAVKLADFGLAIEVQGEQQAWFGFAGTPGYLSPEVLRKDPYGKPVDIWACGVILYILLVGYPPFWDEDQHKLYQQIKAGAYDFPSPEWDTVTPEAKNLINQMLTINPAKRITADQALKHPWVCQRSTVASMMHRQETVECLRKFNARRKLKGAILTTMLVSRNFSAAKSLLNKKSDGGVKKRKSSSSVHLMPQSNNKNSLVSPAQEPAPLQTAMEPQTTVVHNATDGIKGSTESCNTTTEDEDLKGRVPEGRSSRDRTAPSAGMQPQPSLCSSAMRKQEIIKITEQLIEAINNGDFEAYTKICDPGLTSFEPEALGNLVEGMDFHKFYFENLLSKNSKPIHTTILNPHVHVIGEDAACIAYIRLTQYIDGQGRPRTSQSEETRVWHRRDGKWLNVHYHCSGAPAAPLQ

On to `O=C(N[C@@H](C1CC1)C(F)(F)F)c1cc(-c2cnn3cc(-c4ccc(F)cc4)cnc23)cs1`, for which the inhibition in [1], in test [2] and in test [3] was 0% in each case. In addition, the fold change (FC) in test [4] amounted to 0; in test [5], 0.01.

As to `CNC(=O)c1ccccc1Oc1nc(Nc2cc(OC)c(OC)c(OC)c2)ncc1Br`, the inhibition (usually the percentage by which the read-out fell short of the control) in test [6] was 0%; in test [7], 2%. Besides, the fold change (FC) in test [8] came to 0.04; in test [9], 0.01; in [10] it was 0.08.

For the compound `CC(C)[C@H](NC(=O)c1cc(-c2cnn3cc(-c4ccc(OCCN5CCCCC5)cc4)cnc23)cs1)C(F)(F)F`, the inhibition in test [11] amounted to 7%; in test [14], 3%. In addition, the fold change (FC) in [12] came to 0; in [13], 0.01.
